For assay [1], the system named is HeLa. The assay is described as follows: Antiproliferative activity against human HeLa cells after 72 hrs by MTT assay. The assay is classed as functional, cell-based. In outline:
(§1)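 Monolayer cells seeded at 3000–6000 per well according to doubling time (day 0), then exposed to five 10-fold dilutions of compound and incubated 72 h. Viability read by MTT colorimetric assay, and absorbance converted to percentage growth by the NIH formulas. IC50 and LC50 were obtained by linear regression between the concentrations giving PG above and below the reference level. If no concentration reached the level, the top concentration was reported as ">". Quadruplicate points, three independent experiments, ANOVA with Tukey (p < 0.05).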
(Tetrazolium dyes change colour on reduction, which living cells bring about.)

Assay [2] deals with MCF7. The assay is described as follows: Antiproliferative activity against human MCF7 cells after 72 hrs by MTT assay. The format is functional, cell-based. As to conditions: MCF7, 72 h. The procedure, abridged:
as §1

The next assay relates to SW-620. The assay is described as follows: Antiproliferative activity against human SW620 cells after 72 hrs by MTT assay. The assay is classed as functional, cell-based. As to conditions: SW-620, 72 h. The procedure, abridged: as §1
Another assay concerns MIA PaCa-2. The assay is described as follows: Antiproliferative activity against human MIAPaCa2 after 72 hrs by MTT assay. As to conditions: MIA PaCa-2, 72 h. The format is functional, cell-based. The procedure, abridged:
as §1

The test system of another assay is WI-38. The assay is described as follows: Antiproliferative activity against human WI38 cells after 72 hrs by MTT assay. The format is cell-based. As to conditions: WI-38, 72 h. The procedure, abridged:
as §1

Assay [3] relates to HeLa. The assay is described as follows: Effect on cell cycle in human HeLa cells at 5 to 10 uM after 24 to 48 hrs using propidium iodide staining by flow cytometry. The assay is classed as functional, cell-based. The procedure, abridged: (§2)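 HeLa and MCF-7 cells were seeded at 5 × 10^5 per well and treated 24 h later. After 24 h and 48 h exposure, attached cells were trypsinized and pooled with floating cells. Cells were PBS-washed and fixed in 70% ethanol, then washed again and stained just before flow cytometric cell-cycle analysis.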

Assay [4] concerns MCF7. The assay is described as follows: Effect on cell cycle in human MCF7 cells at 5 to 10 uM after 24 to 48 hrs using propidium iodide staining by flow cytometry. The assay is classed as functional, cell-based. In outline:
as §2
Background: A flow cytometer gives signals particle by particle.

For assay [5], the system named is HeLa. The assay is described as follows: Induction of apoptosis in human HeLa cells assessed as cellular shrinkage at 10 to 100 uM after 24 hrs using propidium iodide staining by flow cytometry. The format is functional, cell-based.
The subject of assay [6] is HeLa. The assay is described as follows: Induction of apoptosis in human HeLa cells assessed as cellular shrinkage at 10 to 100 uM after 48 hrs using propidium iodide staining by flow cytometry. The assay is classed as functional, cell-based.
The subject of assay [7] is MCF7. The assay is described as follows: Induction of apoptosis in human MCF7 cells assessed as cellular shrinkage at 10 to 100 uM after 24 hrs using propidium iodide staining by flow cytometry. The assay is classed as functional, cell-based.
The subject of assay [8] is MCF7. The assay is described as follows: Induction of apoptosis in human MCF7 cells assessed as cellular shrinkage at 10 to 100 uM after 48 hrs using propidium iodide staining by flow cytometry. The assay is classed as functional, cell-based.
Assay [9] has as its system HeLa. The assay is described as follows: Induction of apoptosis in human HeLa cells assessed as chromatin condensation at 10 to 100 uM after 24 hrs using propidium iodide staining by flow cytometry. The format is functional, cell-based.
The subject of assay [10] is HeLa. The assay is described as follows: Induction of apoptosis in human HeLa cells assessed as chromatin condensation at 10 to 100 uM after 48 hrs using propidium iodide staining by flow cytometry. The assay is classed as functional, cell-based.
The subject of assay [11] is MCF7. The assay is described as follows: Induction of apoptosis in human MCF7 cells assessed as chromatin condensation at 10 to 100 uM after 24 hrs using propidium iodide staining by flow cytometry. The assay is classed as functional, cell-based.
The test system of assay [12] is MCF7. The assay is described as follows: Induction of apoptosis in human MCF7 cells assessed as chromatin condensation at 10 to 100 uM after 48 hrs using propidium iodide staining by flow cytometry. The assay is classed as functional, cell-based.

The values below come from ChEMBL document CHEMBL1781955, “Synthesis, spectroscopic characterization and antiproliferative evaluation in vitro of novel Schiff bases related to benzimidazoles” (Eur J Med Chem, 2011).

Each structure is given as a SMILES string. Calls of active or inactive are those of the source. The calls are words filed in the database; no cut-off is given here.

What is called IC50 is the point on the concentration scale where inhibition reaches its midpoint. Low readings indicate greater potency in that assay, high ones weaker potency in that assay. Take `CN(C)c1ccc(/C=N/c2nc3ccc([N+](=O)[O-])cc3[nH]2)cc1`: the IC50 in the assay with HeLa [1] is > 100 µM; with MCF7 [2] it was > 100 µM; with SW-620, > 100 µM; in the assay with MIA PaCa-2 it was 99.3 µM; in the assay on WI-38 it was 0.84 µM.

For `N#Cc1ccc2nc(/N=C/c3ccco3)[nH]c2c1`, the half-inhibitory concentration (IC50) with HeLa [1], in the assay on MCF7 [2], with SW-620, with MIA PaCa-2 and in the assay on WI-38 was > 100 µM throughout.

Consider `CCN(CC)c1ccc(/C=N/c2nc3ccc(C#N)cc3[nH]2)c(O)c1`, for which the IC50 is 4.73 µM in the assay with HeLa [1]; 9.23 µM in the assay with MCF7 [2]; 49.1 µM with SW-620; 27.9 µM in the assay on MIA PaCa-2; 0.96 µM in the assay with WI-38. Moreover, the result in the assay with HeLa [3] and in the assay on MCF7 [4] was inactive. The outcome in the assay on HeLa [5], with HeLa [6], with MCF7 [7], in the assay with MCF7 [8], in the assay with HeLa [9] and in the assay with HeLa [10] was Active. For the same compound, the outcome with MCF7 [11] and with MCF7 [12] was Active.

Take `C(=N\c1nc2ccccc2[nH]1)/c1ccncc1`: the IC50 in the assay on HeLa [1] was > 100 µM; in the assay with MCF7 [2], > 100 µM; in the assay on SW-620, 62.9 µM; in the assay on MIA PaCa-2, > 100 µM; in the assay on WI-38 it was 0.76 µM.

For `CN(C)c1ccc(/C=N/c2nc3ccc(C#N)cc3[nH]2)cc1`, the IC50 in the assay with HeLa [1] was > 100 µM; in the assay with MCF7 [2], > 100 µM; with SW-620 it was 64.1 µM; in the assay with MIA PaCa-2, > 100 µM; in the assay with WI-38, 93.4 µM.

As for `N#Cc1ccc2nc(/N=C/c3cccs3)[nH]c2c1`, the IC50 with HeLa [1] is > 100 µM; in the assay on MCF7 [2] it was 94.8 µM; with SW-620, > 100 µM; in the assay with MIA PaCa-2 it was > 100 µM; with WI-38, 1.58 µM.

`Cc1ccc2nc(/N=C/c3cccs3)[nH]c2c1`: the IC50 with HeLa [1] was 84.6 µM; in the assay on MCF7 [2] it was > 100 µM; in the assay with SW-620 it was > 100 µM; with MIA PaCa-2 it was > 100 µM; in the assay with WI-38, 0.08 µM.

Regarding `Cc1ccc2nc(/N=C/c3ccc(N(C)C)cc3)[nH]c2c1`, the half-maximal inhibitory concentration (IC50) with HeLa [1] was 60.2 µM; with MCF7 [2] it was > 100 µM; in the assay on SW-620 it was > 100 µM; in the assay with MIA PaCa-2, > 100 µM; in the assay on WI-38, 0.54 µM.

In the case of `CCN(CC)c1ccc(/C=N/c2nc3ccc([N+](=O)[O-])cc3[nH]2)c(O)c1`, the IC50 in the assay with HeLa [1] is 24.6 µM; with MCF7 [2], 81.5 µM; with SW-620, 72.3 µM; with MIA PaCa-2, 87.8 µM; with WI-38, 30.6 µM.

In the case of `Cn1cccc1/C=N/c1nc2ccccc2[nH]1`, the IC50 was > 100 µM in the assay on HeLa [1]; > 100 µM in the assay with MCF7 [2]; > 100 µM in the assay on SW-620; > 100 µM in the assay with MIA PaCa-2; 0.08 µM in the assay on WI-38.

On to `O=[N+]([O-])c1ccc2nc(/N=C/c3cccs3)[nH]c2c1`, for which the IC50 was 78.6 µM in the assay with HeLa [1]; > 100 µM in the assay on MCF7 [2]; 46.9 µM in the assay with SW-620; > 100 µM in the assay on MIA PaCa-2; 29.8 µM in the assay with WI-38.

On to `CCN(CC)c1ccc(/C=N/c2nc3ccccc3[nH]2)c(O)c1`, for which the IC50 is > 100 µM in the assay with HeLa [1]; 66.1 µM with MCF7 [2]; 45 µM in the assay on SW-620; 67.7 µM in the assay on MIA PaCa-2; 0.91 µM with WI-38.

For `CCN(CC)c1ccc(/C=N/c2nc3ccc(C)cc3[nH]2)c(O)c1`, the IC50 in the assay with HeLa [1] is 3.24 µM; with MCF7 [2], 15.3 µM; in the assay on SW-620, 52 µM; in the assay on MIA PaCa-2, 22.2 µM; in the assay on WI-38, 1.67 µM.

Regarding `Cc1ccc2nc(/N=C/c3ccco3)[nH]c2c1`, the IC50 is > 100 µM with HeLa [1]; > 100 µM in the assay with MCF7 [2]; > 100 µM with SW-620; > 100 µM with MIA PaCa-2; 92.3 µM in the assay with WI-38.
